From PMC7396962 (Xenobiotica; the fate of foreign compounds in biological …, 2020)
In brackets after ≈: the same amount, converted by molar mass.

What was measured:
CYP2C8 = biological target: T1, CYP2C8 (Homo sapiens, UniProt P10632); format: in vitro ADME; details: panel of HLMs (n = 9), substrate 10 μM, p = 0.001
T1 sequence (P10632 1-490): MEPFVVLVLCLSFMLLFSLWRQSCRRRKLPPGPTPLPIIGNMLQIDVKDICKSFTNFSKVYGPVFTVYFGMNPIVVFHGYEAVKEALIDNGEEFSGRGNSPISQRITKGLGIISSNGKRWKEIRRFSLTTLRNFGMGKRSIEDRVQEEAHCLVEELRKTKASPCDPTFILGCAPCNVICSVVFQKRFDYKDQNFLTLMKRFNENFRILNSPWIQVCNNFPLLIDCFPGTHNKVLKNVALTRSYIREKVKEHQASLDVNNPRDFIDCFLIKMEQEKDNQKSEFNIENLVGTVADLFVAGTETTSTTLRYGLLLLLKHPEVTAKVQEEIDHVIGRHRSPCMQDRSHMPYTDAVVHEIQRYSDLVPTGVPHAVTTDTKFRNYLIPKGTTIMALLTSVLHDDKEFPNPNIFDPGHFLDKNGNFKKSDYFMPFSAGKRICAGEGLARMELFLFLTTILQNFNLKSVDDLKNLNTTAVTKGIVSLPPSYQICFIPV
Procedure, shortened: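 Nine individual human liver microsomes (1 mg/mL) each incubated with test compound at 10 μM plus 1 mM NADPH, pH 7.4, 37 °C, 60 min. Oxidation rates correlated by linear regression (r) with each donor's paclitaxel 6-hydroxylation activity. p < 0.05 taken as significant.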

PPAR-γ = details: ref Ma et al., 2016; cited from earlier work
[1] = rat, in vivo, cited from earlier work
pooled HLM = assay: Glucuronidation of CA in pooled HLM; format: in vitro ADME, human; details: higher than phase I metabolism
Procedure, shortened: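 Pooled human liver microsomes (1 mg/mL) with test compound 0.16–80 μM, UDPGA 3.5 mM, alamethicin 22 μg/mL, saccharolactone 4.4 mM and MgCl2 0.88 mM in Tris-HCl pH 7.4, 37 °C for 60 min. Phase I run in parallel with 1 mM NADPH. Metabolites quantified by UHPLC-UV (270 nm) as parent equivalents; kinetics fitted by model, CLint = Vmax/Km; triplicate.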

[2] = system: HepG2 hepatocellular carcinoma cell line; details: cited from earlier work
UGT1A9 [3] = biological target: T2, UGT1A9 (Homo sapiens, UniProt O60656); assay: Glucuronidation of CA by recombinant UGT1A9; format: in vitro ADME; details: formation of the glucuronide from CA
T2 sequence (O60656 26-530): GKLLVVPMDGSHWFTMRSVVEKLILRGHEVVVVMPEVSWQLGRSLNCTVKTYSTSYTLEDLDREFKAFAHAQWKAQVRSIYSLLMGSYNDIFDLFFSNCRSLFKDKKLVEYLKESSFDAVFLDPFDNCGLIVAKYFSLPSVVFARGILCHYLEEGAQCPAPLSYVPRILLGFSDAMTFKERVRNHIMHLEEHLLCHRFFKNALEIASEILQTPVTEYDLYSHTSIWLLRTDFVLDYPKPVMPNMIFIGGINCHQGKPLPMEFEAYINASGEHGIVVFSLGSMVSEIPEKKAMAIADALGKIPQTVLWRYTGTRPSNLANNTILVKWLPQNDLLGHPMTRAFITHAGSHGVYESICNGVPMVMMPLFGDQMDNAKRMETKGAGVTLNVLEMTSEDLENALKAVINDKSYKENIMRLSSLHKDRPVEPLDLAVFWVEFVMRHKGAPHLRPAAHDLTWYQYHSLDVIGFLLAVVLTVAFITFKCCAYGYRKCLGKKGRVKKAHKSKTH

UGT1A9 [4] = biological target: T2, UGT1A9; format: in vitro ADME; details: panel of HLMs (n = 9), substrate 10 μM, p = 0.015
Procedure, shortened: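 Test compound (10 μM) glucuronidated in each of nine individual human liver microsomes (1 mg/mL) with UDPGA and alamethicin, pH 7.4, 37 °C for 60 min. Rates regressed linearly against each donor's propofol O-glucuronidation activity; correlation coefficient r reported, p < 0.05 significant.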

[5] = system: expressed human CYP enzymes; assay: Reaction phenotyping with twelve expressed CYP enzymes; format: in vitro ADME
Procedure, shortened: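 Twelve expressed human CYPs (1–1.2 mg/mL) with test compound 0.16–80 μM, NADPH 1 mM and MgCl2 in 50 mM Tris-HCl pH 7.4, 37 °C, 60 min. Controls lacked NADPH. Acetonitrile quench, then UHPLC-UV/Q-TOF MS. Formation rates given as pmol/min/mg protein. Kinetics fitted after Eadie–Hofstee inspection; CLint = Vmax/Km; triplicate.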

human UGT1A1 = details: cited from earlier work
[6] = system: recombinant human UGT isoforms; assay: Reaction phenotyping with twelve recombinant UGT isoforms; format: in vitro ADME
UGT1A1 = biological target: T3, UGT1A1 (Homo sapiens, UniProt P22309); assay: Glucuronidation of CA by recombinant UGT1A1; format: in vitro ADME; details: formation of the glucuronide from CA
T3 sequence (P22309 26-533): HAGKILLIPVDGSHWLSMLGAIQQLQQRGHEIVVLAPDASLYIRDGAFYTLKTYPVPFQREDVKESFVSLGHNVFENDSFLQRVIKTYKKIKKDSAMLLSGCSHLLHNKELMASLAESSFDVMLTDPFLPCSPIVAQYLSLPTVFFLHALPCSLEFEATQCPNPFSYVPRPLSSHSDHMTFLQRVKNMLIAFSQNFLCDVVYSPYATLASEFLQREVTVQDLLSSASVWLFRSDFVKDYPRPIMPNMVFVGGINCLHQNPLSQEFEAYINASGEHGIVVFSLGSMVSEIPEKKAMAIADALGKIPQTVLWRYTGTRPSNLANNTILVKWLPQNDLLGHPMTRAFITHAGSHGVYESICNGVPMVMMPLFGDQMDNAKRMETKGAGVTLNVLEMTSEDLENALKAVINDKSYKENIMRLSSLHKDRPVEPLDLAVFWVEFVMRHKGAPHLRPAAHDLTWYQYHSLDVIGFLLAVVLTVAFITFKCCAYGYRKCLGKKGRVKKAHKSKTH

[7] = rat, in vivo; cited from earlier work

CC(C)=CCC/C(C)=C/Cc1cc(-c2coc3cc(O)ccc3c2=O)ccc1O [CA, Corylifol A]
correlation (r) between CA-mono-oxidation and paclitaxel-6-hydroxylation (CYP2C8): 0.921
in vitro PPAR-γ activation (PPAR-γ): PPAR-γ activation
maximal plasma concentration (Cmax) of CA ([1]; 2 g/kg): 8.87 ng/mL
Cmax of CA ([1]; po, 1.2 g/kg): 1.70 ng/mL
intrinsic clearance value of glucuronidation relative to phase I metabolism (pooled HLM): 4 fold
IC50, cytotoxic activity [2]: 4.6 µg/mL (≈ 11.8 µM)
CLint (UGT1A9 [3]): 191.94 µL/min/mg
correlation (r) between CA-7-O-glucuronidation and propofol-O-glucuronidation (UGT1A9 [4]): 0.771
metabolism of CA ([5]; CYP1A2, 1B1, 2A6, 2B6, 2E1, 3A4 and 3A5): cannot metabolize CA at all
CLint values (phase I metabolic activities) ([5]; range over CYP1A1, 2C8 and 2C19): 13.01 to 49.36 µL/min/mg
IC50 (human UGT1A1): 650 nM
Ki (human UGT1A1): 790 nM
catalytic activity to CA-glucuronidation ([6]; UGT1A1, 1A7, 1A8 and 1A9): strong catalytic activity
catalytic activity to CA-glucuronidation ([6]; UGT1A3, 1A4, 2B4 and 2B7): weak catalytic activity
CLint (UGT1A1): 284.07 µL/min/mg
distribution concentrations of CA at different nuclei [7]: 260.63 to 493.29 ng·h/g
